According to ChEMBL document CHEMBL5705905, “Pharmacological targeting of kinases MST1 and MST2 augments tissue repair and regeneration” (Sci Transl Med, 2016):
The source made the active and inactive calls. The rule behind the calls is not given here.

Columns and labels:
[1] = biological target: 5'-AMP-activated protein kinase catalytic subunit alpha-1 (Homo sapiens) (UniProt Q13131); assay: Inhibition of AMPK-alpha1 (unknown origin) assessed as remaining activity at 1 uM by Kinome scan method relative to control
In short: (§1)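 Active-site-dependent competition-binding (KINOMEscan) panel of 468 kinases, test compound at 1 μM (from a 10 mM DMSO stock). Read-out is ctrl% = (test signal − positive control signal)/(negative control signal − positive control signal) × 100. DMSO is the negative control (100%) and a control compound is the positive control (0%). Lower ctrl% means tighter binding.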

[2] = biological target: NUAK family SNF1-like kinase 1 (Homo sapiens) (UniProt O60285); assay: Inhibition of ARK5 (unknown origin) assessed as remaining activity at 1 uM by Kinome scan method relative to control; in short: as §1
[3] = biological target: BMP-2-inducible protein kinase (Homo sapiens) (UniProt Q9NSY1); assay: Inhibition of BIKE (unknown origin) assessed as remaining activity at 1 uM by Kinome scan method relative to control
In short: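 KINOMEscan active-site-dependent competition-binding panel of 468 kinases, compound at 1 μM from a DMSO stock. Result reported as ctrl% = (test signal − positive control signal)/(negative control signal − positive control signal) × 100. The negative control is DMSO (100%) and the positive control is a control compound (0%). Lower ctrl% means tighter binding.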

[4] = biological target: Cyclin-dependent kinase-like 5 (Homo sapiens) (UniProt O76039); assay: Inhibition of CDKL5 (unknown origin) assessed as remaining activity at 1 uM by Kinome scan method relative to control
Chain of Cyclin-dependent kinase-like 5 (Homo sapiens) (O76039 whole entry): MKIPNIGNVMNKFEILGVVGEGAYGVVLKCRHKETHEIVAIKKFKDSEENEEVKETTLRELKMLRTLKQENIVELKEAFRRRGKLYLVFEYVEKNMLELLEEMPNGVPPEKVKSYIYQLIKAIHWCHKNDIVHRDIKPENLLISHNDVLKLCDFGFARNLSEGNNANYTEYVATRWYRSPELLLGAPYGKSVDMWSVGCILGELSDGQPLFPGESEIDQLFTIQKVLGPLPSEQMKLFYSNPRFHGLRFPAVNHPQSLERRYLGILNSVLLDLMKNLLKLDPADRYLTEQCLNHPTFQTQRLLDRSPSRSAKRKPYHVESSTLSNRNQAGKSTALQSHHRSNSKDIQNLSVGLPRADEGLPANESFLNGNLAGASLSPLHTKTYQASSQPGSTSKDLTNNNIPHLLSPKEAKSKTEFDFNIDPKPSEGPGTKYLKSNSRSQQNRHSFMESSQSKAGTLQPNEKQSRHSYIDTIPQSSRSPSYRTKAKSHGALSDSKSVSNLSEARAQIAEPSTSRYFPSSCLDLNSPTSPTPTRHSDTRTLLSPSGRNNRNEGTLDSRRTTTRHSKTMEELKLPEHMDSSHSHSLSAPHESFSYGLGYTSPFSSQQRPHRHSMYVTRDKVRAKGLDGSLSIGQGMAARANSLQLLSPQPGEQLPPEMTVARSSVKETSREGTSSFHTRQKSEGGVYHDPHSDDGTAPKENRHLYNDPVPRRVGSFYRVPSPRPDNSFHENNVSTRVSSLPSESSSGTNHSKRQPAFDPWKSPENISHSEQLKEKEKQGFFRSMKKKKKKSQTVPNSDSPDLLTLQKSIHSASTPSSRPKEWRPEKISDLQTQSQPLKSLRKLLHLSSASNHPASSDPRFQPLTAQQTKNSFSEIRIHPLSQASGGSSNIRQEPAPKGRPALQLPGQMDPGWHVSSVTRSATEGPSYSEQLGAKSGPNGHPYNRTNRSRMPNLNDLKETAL
In short: (§2)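 Active-site-dependent competition-binding profiling (KINOMEscan) at 1 μM against a 468-kinase panel; compound supplied from a 10 mM DMSO stock. Read-out is ctrl% = (test signal − positive control signal)/(negative control signal − positive control signal) × 100. DMSO is the negative control (100%) and a control compound the positive control (0%). Lower ctrl% means tighter binding.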

[5] = biological target: Macrophage colony-stimulating factor 1 receptor (Homo sapiens) (UniProt P07333); assay: Inhibition of CSF1R (unknown origin) assessed as remaining activity at 1 uM by Kinome scan method relative to control; in short: as §2
[6] = biological target: Serine/threonine-protein kinase DCLK1 (Homo sapiens) (UniProt O15075); assay: Inhibition of DCAMKL1 (unknown origin) assessed as remaining activity at 1 uM by Kinome scan method relative to control
In short: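 Active-site-dependent competition-binding assay (KINOMEscan) across a 468-kinase panel, with the inhibitor tested at 1 μM from a 10 mM DMSO stock. Read-out is ctrl% = (test signal − positive control)/(negative control − positive control) × 100. DMSO is the negative control (100%) and a control compound the positive control (0%). Lower ctrl% means tighter binding.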

[7] = system: Receptor-type tyrosine-protein kinase FLT3 (Homo sapiens), P36888 [K663Q]; assay: Inhibition of FLT3 K663Q mutant (unknown origin) assessed as remaining activity at 1 uM by Kinome scan method relative to control
[8] = biological target: Tyrosine-protein kinase FRK (Homo sapiens) (UniProt P42685); assay: Inhibition of FRK (unknown origin) assessed as remaining activity at 1 uM by Kinome scan method relative to control
[9] = biological target: G protein-coupled receptor kinase 4 (Homo sapiens) (UniProt P32298); assay: Inhibition of GRK4 (unknown origin) assessed as remaining activity at 1 uM by Kinome scan method relative to control
[10] = biological target: Serine/threonine-protein kinase MARK1 (Homo sapiens) (UniProt Q9P0L2); assay: Inhibition of MARK1 (unknown origin) assessed as remaining activity at 1 uM by Kinome scan method relative to control
[11] = biological target: MAP kinase-interacting serine/threonine-protein kinase 2 (Homo sapiens) (UniProt Q9HBH9); assay: Inhibition of MKNK2 (unknown origin) assessed as remaining activity at 1 uM by Kinome scan method relative to control
[12] = biological target: Serine/threonine-protein kinase Nek1 (Homo sapiens) (UniProt Q96PY6); assay: Inhibition of NEK1 (unknown origin) assessed as remaining activity at 1 uM by Kinome scan method relative to control
[13] = biological target: Serine/threonine-protein kinase Nek7 (Homo sapiens) (UniProt Q8TDX7); assay: Inhibition of NEK7 (unknown origin) assessed as remaining activity at 1 uM by Kinome scan method relative to control
Chain of Serine/threonine-protein kinase Nek7 (Homo sapiens) (Q8TDX7 whole entry, looked up): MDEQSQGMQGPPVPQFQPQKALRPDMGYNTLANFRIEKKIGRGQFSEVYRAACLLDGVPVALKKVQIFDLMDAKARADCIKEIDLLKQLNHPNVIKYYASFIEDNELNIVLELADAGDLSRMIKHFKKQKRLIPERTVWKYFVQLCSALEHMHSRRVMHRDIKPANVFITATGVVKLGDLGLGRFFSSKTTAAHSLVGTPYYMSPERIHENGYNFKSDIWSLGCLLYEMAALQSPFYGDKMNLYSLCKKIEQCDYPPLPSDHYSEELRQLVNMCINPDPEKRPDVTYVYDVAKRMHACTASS

[14] = biological target: Mitogen-activated protein kinase 11 (Homo sapiens) (UniProt Q15759); assay: Inhibition of P38beta (unknown origin) assessed as remaining activity at 1 uM by Kinome scan method relative to control
Chain of Mitogen-activated protein kinase 11 (Homo sapiens) (Q15759 whole entry): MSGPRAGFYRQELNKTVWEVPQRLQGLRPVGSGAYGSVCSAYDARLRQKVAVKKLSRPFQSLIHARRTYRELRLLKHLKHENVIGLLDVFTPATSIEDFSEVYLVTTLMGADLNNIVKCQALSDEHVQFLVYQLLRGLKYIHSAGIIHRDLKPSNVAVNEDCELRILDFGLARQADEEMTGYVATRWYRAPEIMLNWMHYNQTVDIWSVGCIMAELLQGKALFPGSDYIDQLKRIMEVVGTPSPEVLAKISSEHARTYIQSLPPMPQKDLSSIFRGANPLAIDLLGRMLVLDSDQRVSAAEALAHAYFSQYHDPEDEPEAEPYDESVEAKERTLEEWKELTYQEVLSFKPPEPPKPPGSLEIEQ

[15] = biological target: Serine/threonine-protein kinase N2 (Homo sapiens) (UniProt Q16513); assay: Inhibition of PKN2 (unknown origin) assessed as remaining activity at 1 uM by Kinome scan method relative to control
[16] = biological target: Protein kinase C epsilon type (Homo sapiens) (UniProt Q02156); assay: Inhibition of PRKCE (unknown origin) assessed as remaining activity at 1 uM by Kinome scan method relative to control
[17] = biological target: Protein-tyrosine kinase 2-beta (Homo sapiens) (UniProt Q14289); assay: Inhibition of PYK2 (unknown origin) assessed as remaining activity at 1 uM by Kinome scan method relative to control
Chain of Protein-tyrosine kinase 2-beta (Homo sapiens) (Q14289 whole entry, looked up): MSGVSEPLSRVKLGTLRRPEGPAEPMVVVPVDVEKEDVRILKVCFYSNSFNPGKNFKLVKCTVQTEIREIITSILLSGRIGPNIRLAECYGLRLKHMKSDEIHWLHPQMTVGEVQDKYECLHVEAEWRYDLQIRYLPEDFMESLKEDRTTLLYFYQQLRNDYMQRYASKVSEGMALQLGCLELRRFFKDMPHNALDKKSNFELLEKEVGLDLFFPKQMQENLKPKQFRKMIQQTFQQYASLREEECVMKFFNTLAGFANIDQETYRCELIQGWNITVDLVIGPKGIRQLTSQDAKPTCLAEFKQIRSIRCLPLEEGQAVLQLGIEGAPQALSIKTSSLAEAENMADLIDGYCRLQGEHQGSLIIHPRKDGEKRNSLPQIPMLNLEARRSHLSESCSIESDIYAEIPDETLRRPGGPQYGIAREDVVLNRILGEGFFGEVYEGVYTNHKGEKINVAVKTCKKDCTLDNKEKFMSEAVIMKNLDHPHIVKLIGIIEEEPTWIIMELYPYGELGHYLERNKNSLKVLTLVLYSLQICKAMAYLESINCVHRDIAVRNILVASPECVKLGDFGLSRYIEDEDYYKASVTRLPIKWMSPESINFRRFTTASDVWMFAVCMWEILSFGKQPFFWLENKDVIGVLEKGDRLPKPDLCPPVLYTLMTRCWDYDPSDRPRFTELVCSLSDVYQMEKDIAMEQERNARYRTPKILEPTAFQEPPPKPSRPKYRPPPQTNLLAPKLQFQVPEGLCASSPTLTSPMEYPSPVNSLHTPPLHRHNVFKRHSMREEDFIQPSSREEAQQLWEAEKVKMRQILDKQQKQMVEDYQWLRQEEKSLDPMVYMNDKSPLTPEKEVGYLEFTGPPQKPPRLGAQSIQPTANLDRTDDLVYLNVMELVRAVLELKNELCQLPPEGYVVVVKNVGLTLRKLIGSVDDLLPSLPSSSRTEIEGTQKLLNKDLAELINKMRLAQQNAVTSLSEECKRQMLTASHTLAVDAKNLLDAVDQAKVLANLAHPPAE

[18] = biological target: Serine/threonine-protein kinase SBK1 (Homo sapiens) (UniProt Q52WX2); assay: Inhibition of SBK1 (unknown origin) assessed as remaining activity at 1 uM by Kinome scan method relative to control
Chain of Serine/threonine-protein kinase SBK1 (Homo sapiens) (Q52WX2 whole entry): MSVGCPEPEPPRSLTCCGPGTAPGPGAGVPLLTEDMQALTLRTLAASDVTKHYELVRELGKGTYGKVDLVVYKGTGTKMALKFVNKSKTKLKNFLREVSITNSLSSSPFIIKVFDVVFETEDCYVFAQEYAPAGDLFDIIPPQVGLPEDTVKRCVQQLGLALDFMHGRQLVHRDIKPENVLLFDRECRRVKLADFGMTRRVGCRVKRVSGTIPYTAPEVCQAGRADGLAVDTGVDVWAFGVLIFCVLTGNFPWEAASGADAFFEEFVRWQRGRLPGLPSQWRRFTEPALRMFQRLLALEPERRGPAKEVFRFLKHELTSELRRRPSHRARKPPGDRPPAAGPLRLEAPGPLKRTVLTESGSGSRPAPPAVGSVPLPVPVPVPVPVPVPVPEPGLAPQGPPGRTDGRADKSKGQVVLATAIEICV

[19] = biological target: Tyrosine-protein kinase Tec (Homo sapiens) (UniProt P42680); assay: Inhibition of TEC (unknown origin) assessed as remaining activity at 1 uM by Kinome scan method relative to control
Chain of Tyrosine-protein kinase Tec (Homo sapiens) (P42680 whole entry): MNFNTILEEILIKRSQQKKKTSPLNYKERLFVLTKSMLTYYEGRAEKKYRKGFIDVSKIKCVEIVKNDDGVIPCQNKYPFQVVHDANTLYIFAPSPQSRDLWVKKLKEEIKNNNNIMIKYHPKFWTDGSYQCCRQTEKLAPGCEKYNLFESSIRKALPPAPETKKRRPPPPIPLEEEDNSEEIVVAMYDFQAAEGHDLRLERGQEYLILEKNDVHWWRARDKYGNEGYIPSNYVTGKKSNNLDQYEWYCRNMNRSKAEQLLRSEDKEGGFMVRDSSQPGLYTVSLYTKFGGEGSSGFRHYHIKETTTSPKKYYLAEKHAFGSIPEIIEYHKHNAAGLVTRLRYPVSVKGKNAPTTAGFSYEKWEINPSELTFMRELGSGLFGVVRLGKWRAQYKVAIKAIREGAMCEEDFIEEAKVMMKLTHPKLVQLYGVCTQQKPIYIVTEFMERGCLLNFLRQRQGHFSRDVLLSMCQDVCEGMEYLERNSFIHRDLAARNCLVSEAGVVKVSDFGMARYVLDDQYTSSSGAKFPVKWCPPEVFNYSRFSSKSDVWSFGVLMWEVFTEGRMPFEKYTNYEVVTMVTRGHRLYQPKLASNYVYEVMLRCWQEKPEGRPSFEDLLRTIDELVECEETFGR

[20] = biological target: Phosphatidylinositol 3-kinase catalytic subunit type 3 (Homo sapiens) (UniProt Q8NEB9); assay: Inhibition of VPS34 (unknown origin) assessed as remaining activity at 1 uM by Kinome scan method relative to control
[21] = biological target: Serine/threonine-protein kinase WNK1 (Homo sapiens) (UniProt Q9H4A3); assay: Inhibition of WNK1 (unknown origin) assessed as remaining activity at 1 uM by Kinome scan method relative to control
[22] = Binding affinity to phosphorylated ABL1 T315I mutant (unknown origin) assessed as dissociation constant; set-up: species or system Homo sapiens
[23] = biological target: Tyrosine-protein kinase JAK1 (Homo sapiens, UniProt P23458); assay: Inhibition of JAK1 JH2domain-pseudokinase (unknown origin) in presence of ATP by enzymatic assay
Chain of Tyrosine-protein kinase JAK1 (P23458 whole entry): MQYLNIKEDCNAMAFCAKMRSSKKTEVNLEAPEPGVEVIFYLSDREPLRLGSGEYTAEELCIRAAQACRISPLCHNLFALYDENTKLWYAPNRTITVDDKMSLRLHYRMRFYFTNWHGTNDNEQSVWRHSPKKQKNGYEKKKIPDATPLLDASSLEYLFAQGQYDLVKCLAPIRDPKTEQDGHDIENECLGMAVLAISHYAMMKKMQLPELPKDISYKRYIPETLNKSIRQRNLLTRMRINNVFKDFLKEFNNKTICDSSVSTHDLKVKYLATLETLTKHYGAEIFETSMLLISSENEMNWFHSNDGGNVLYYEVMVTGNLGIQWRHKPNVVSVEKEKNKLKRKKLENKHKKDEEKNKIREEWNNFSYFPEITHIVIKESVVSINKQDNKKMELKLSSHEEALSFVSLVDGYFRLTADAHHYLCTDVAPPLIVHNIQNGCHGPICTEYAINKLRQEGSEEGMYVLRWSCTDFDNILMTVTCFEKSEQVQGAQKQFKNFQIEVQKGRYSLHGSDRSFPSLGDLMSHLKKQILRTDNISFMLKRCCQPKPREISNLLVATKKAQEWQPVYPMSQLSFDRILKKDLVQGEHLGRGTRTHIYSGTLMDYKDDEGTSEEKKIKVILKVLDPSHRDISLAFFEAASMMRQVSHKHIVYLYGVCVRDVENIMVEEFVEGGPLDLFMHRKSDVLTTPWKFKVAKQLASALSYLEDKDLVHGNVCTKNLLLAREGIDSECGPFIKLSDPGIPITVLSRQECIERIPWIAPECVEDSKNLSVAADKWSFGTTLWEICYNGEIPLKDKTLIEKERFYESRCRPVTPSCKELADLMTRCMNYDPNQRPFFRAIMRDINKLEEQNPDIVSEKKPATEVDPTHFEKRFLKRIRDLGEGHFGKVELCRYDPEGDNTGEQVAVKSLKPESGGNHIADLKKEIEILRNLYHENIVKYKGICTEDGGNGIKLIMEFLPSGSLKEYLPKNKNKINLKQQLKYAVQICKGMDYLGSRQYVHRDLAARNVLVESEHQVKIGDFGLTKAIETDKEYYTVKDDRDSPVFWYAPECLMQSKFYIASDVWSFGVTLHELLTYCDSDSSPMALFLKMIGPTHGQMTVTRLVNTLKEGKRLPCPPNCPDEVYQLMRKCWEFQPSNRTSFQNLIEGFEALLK

Mus musculus [24] = assay: In vivo inhibition of MST1/2 in mouse assessed as YAP phosphorylation level at 1 mg/kg, ip administration and measured after between 1.5 to 6 hrs by immunoblot analysis; type: functional, organism-based; settings: time 1.5-6 hrs
In short: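 Wild-type mice received 1 mg/kg intraperitoneally, with vehicle of 0.1% citric acid aqueous solution containing 20% Kolliphor HS 15. Livers were harvested over 0–12 h and lysates immunoblotted for p-MOB1 and p-YAP, normalized to control. Means ± SD, n = 3.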

Mus musculus [25] = assay: Protection against CCl4-induced mouse assessed as low dead cells at 1 mg/kg, ip administration daily for 10 days by TUNEL staining; type: functional, organism-based; settings: Liver, time 10.0 day

**Q.** Which Activity [1] does the source give for `CN1C(=O)c2sccc2N(C)c2nc(Nc3ccc(S(N)(=O)=O)cc3)ncc21` here?
**A.** 100%

**Q.** And the Activity [2]?
**A.** 96%

**Q.** And the Activity [3]?
**A.** 95%

**Q.** And the Activity [4]?
**A.** 85%

**Q.** What about the Activity [5] of the same compound?
**A.** 86%

**Q.** And the Activity [6]?
**A.** 8.3%

**Q.** And the Activity [7]?
**A.** 87%

**Q.** What about the Activity [8] of the same compound?
**A.** 100%

**Q.** What about the Activity [9] of the same compound?
**A.** 99%

**Q.** And the Activity [10]?
**A.** 92%

**Q.** What about the Activity [11] of the same compound?
**A.** 59%

**Q.** And the Activity [12]?
**A.** 95%

**Q.** What about the Activity [13] of the same compound?
**A.** 88%

**Q.** And the Activity [14]?
**A.** 83%

**Q.** What about the Activity [15] of the same compound?
**A.** 94%

**Q.** What about the Activity [16] of the same compound?
**A.** 98%

**Q.** And the Activity [17]?
**A.** 98%

**Q.** What about the Activity [18] of the same compound?
**A.** 42%

**Q.** And the Activity [19]?
**A.** 100%

**Q.** And the Activity [20]?
**A.** 79%

**Q.** What about the Activity [21] of the same compound?
**A.** 97%

**Q.** What about the Kd [22] of the same compound?
**A.** 14 nM

**Q.** What about the IC50 [23] of the same compound?
**A.** 38.7 nM

**Q.** What about the inhibition (Mus musculus [24]) of the same compound?
**A.** Active

**Q.** What about the Activity (Mus musculus [25]) of the same compound?
**A.** Active
